PAFAH1B2 FP inh: PAFAH1B2 (human) inhibition; recombinant PAFAH1B2, FP-rhodamine activity probe, fluorescence polarization; inhibition, % at 3.39 µM; actives 1.2% (n = 340,000);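 active = inhibition above the mean of all tested compounds plus 3 SD, cut at about 24% in these data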;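 also: 0% = enzyme with DMSO and 100% = wells lacking PAFAH1B2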
pPAFAH FP inh: pPAFAH (human) enzyme inhibition | Q13093 | recombinant pPAFAH, FP-rhodamine probe fluorescence polarization | inhibition, % at 3.39 µM | actives 1.5% (n = 330,000) | AID 463082;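 active = inhibition above the mean inhibition across the screen plus 3 SD, cut at about 25% in these data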;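 also: inhibitors block binding of the rhodamine activity-based probe so polarization drops; 0% = enzyme with DMSO and 100% = wells lacking pPAFAH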
PAFAH2 FP inh: PAFAH2 (human) inhibition. inhibition, % at 3.39 µM. recombinant PAFAH2, FP-rhodamine activity probe, fluorescence polarization. actives 0.99% (n = 340,000). Q99487;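 active = inhibition above the mean over all tested compounds plus 3 SD, cut at about 30% in these data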;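 also: inhibitors block probe labeling of enzyme so polarization drops; 0% = enzyme with DMSO and 100% = wells lacking PAFAH2 protein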
PAFAH1B3 inh: inhibitors of human PAFAH1B3. recombinant PAFAH1B3, FP-rhodamine probe, fluorescence polarization. actives 0.28% (n = 340,000). Q15102. inhibition, % at 3.39 µM. AID 492972;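 active = inhibition above the screen-wide average of all tested compounds plus 3 SD, cut at about 25% in these data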;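 also: 0% = enzyme with DMSO only and 100% = wells lacking PAFAH1B3 protein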
Target sequence (Q15102 whole entry, looked up): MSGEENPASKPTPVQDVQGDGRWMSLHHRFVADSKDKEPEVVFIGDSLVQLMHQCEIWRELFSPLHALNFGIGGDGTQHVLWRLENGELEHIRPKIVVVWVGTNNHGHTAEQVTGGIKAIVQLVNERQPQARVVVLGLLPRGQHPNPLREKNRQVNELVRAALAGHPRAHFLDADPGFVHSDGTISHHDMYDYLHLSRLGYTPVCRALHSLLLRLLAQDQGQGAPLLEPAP
ARFGAP1 inhibitor: inhibitors of rat ARFGAP1. Q62848. Arfgap1-stimulated ARF1 GTP hydrolysis, GDP FP detection. inhibition, % at 16.5 µM. actives 0.26% (n = 360,000). AID 651572;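 active = inhibition above a per-plate limit, mean inhibition of low control wells plus 3 SD, cut at about 25% in these data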;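 also: 0% = DMSO wells with enzyme and 100% = wells lacking Arfgap1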
Target sequence (Q62848 1-136 limits assumed): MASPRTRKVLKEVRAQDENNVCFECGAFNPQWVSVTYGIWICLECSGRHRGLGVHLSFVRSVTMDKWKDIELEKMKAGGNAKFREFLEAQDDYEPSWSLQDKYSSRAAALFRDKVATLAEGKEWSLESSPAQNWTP
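system = rat Arfgap1 catalytic domain, aa 1-136 | technique = FP, GDP Alexa 633 tracer displaced from anti-GDP antibody, 620/688 nm | compound = one concentration, 16.5 µM, DMSO 1.26% | medium = HEPES-based buffer, pH 7.5 | timing = compound-enzyme preincubation 20 min, reaction 120 min, detection 60 min, 25 °C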
ASAP1 GAP inh: inhibitors of human ASAP1 ArfGAP activity; inhibition, % at 16.5 µM; ASAP1-stimulated ARF1 GTP hydrolysis, GDP FP detection; Q9ULH1; actives 0.19% (n = 360,000); in the data active = inhibition above about 25%;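 also: 0% = vehicle with enzyme and substrate and 100% = no enzyme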
PAFAH2 confirm: confirmation of human PAFAH2 inhibitors; shares compounds with PAFAH2 FP inh; recombinant PAFAH2, FP-rhodamine activity probe, fluorescence polarization; inhibition, % at 3.39 µM; actives 65% (n = 2,300);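 active = mean inhibition over three repeats above a set limit taken from the earlier primary screen, cut at about 30% in these data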;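 also: inhibitor blocks binding of rhodamine activity probe so polarization falls; 0% = enzyme with DMSO and 100% = wells lacking PAFAH2 protein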
* = called active by the depositor; · = no result given. The list is not random: actives were taken first. Their share in the collection is about 2.7%.

SMILES	PAFAH1B2 FP inh	pPAFAH FP inh	PAFAH2 FP inh	PAFAH1B3 inh	ARFGAP1 inhibitor	ASAP1 GAP inh	PAFAH2 confirm
Cc1ccc2nc(-c3ccc(Br)o3)oc(=O)c2c1	-4	3	66*	7	-2	12	66*
COc1cc(/C=N/n2c(COc3ccccc3)n[nH]c2=S)cc(Br)c1O	10	4	52*	7	6	0	38*
O=C(OCc1nnc(-c2ccc([N+](=O)[O-])cc2)o1)c1ccc(F)c(S(=O)(=O)N2CCOCC2)c1	5	·	30*	-2	-6	6	22
Cc1cccc(/C(N)=N/OC(=O)c2ccc3c(c2)OCO3)c1	4	0	42*	6	1	-8	36*
COc1cc(/C=C/C(=O)OCC(=O)Nc2cc(S(=O)(=O)N3CCCC3)ccc2Cl)cc(OC)c1OC	0	8	31*	6	4	-5	26
Cc1ccccc1S(=O)(=O)/N=C(/Nc1nc2ccccc2s1)c1ccccc1	-1	2	36*	4	-8	-1	30*
CN(C)c1ccc(N/C(=N\S(=O)(=O)c2cccs2)c2ccccc2)cc1	4	4	57*	8	16	-1	54*
COC(=O)C1=C(C)N(Cc2ccc(C(F)(F)F)cc2)C(=NCc2ccc3c(c2)OCO3)NC1c1ccccc1C(F)(F)F (stereo not drawn)	·	·	·	·	10	-2	·
O=C(O)C1CCCN(S(=O)(=O)c2ccc(Br)s2)C1 (stereo not drawn)	12	4	5	8	-8	17	·
C[C@@H]1CN([C@H](C)CO)C(=O)c2cc(NC(=O)Nc3ccccc3)ccc2O[C@@H](C)CCCCO[C@H]1CN(C)S(C)(=O)=O	·	·	·	·	1	4	·
CN(C)C(=O)N1CCN(C(=O)[C@H]2O[C@@H](n3ccc(N)nc3=O)[C@H](O)[C@@H]2O)CC1	·	·	·	·	18	-4	·
O=C(OCC(=O)C12CC3CC(CC(C3)C1)C2)c1ccc(CO)cc1	18	0	80*	5	-7	19	83*
O=C(ON=C1CCN(S(=O)(=O)c2ccccc2)CC1)c1cccc(Cl)c1	17	13	82*	9	-2	11	79*
O=C(NNC(=O)c1ccc(F)c(S(=O)(=O)N2CCOCC2)c1)c1ccc([N+](=O)[O-])cc1	3	-2	-7	8	12	-16	·
Cc1ccccc1NC(=O)Cc1nc(-c2c[nH]c(C(=O)N3CCCC3)c2)cs1	3	23	40*	-1	15	-9	13
CC1(C(=O)NS(=O)(=O)c2ccccc2)CCN1C(=O)c1ccc(C2CCCCC2)cc1 (stereo not drawn)	·	·	·	·	2	1	·
C[C@H]1C(C(=O)N(C)C2CCCCC2)=Cc2c(n(-c3ccc(F)cc3)c(=O)n2CCCOc2ccccc2)C=C1c1ccccc1	·	·	·	·	-1	7	·
O=C(O)c1cc(-c2ccco2)nn1-c1ccc(Cl)cc1	6	·	9	1	2	6	·
CCc1c(-c2ccc(Br)cc2)ncn1CCc1ccccc1OC	·	·	·	·	-7	-3	·
COc1cccc(C(=O)OCn2nnc3ccccc3c2=O)c1OC	0	9	50*	-3	8	-1	45*
O=S(=O)(/N=C(\c1ccc(F)cc1)N1CCOCC1)c1ccccc1	·	·	·	·	-2	-5	·
COc1ccccc1/C=C/C(=O)OCC(=O)Nc1ccc(Cl)cn1	3	24	83*	4	13	6	79*
COc1cccc(C(=O)OCC(=O)c2ccc(Br)s2)c1OC	-2	19	62*	4	-2	-5	52*
C[C@H](CO)N1C[C@H](C)[C@@H](CN(C)C(=O)Nc2ccc3c(c2)OCO3)OCc2cn(nn2)CCCC1=O	·	·	·	·	5	-17	·
Cc1sc2ncnc(SCC(=O)N3CCCC3=O)c2c1C	9	0	81*	7	3	11	83*
COc1ccc(N)c2c1C(=O)c1ccccc1C2=O	13	17	27	13	11	0	·
O=c1c2c([nH]c3ccccc13)C(=C1CCCC1)CC2	9	16	33*	12	·	·	7

Bioassay records as filed in PubChem.
